Our source for the CC50 and IC50 values is ChEMBL document CHEMBL1150245, “1-Aryl-2-dimethylaminomethyl-2-propen-1-one hydrochlorides and related adducts: A quest for selective cytotoxicity for malignant cells” (Bioorg Med Chem, 2008).

One may read the CC50 as the concentration giving 50% cytotoxicity. Broadly, the IC50 is the concentration at which inhibition is half-maximal. Read a high IC50 as lower potency.

The test system of one data set is HL-60. Put plainly: Cytotoxicity against human HL60 cells.
Details: not given
The data set is classed as functional. The method in brief:
(§1)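 CC50 is the concentration killing 50% of cells, tested up to a highest concentration of 400 μM. Each value is the average of two independent determinations.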
On to `CN(C)CC(CO)C(=O)c1ccc([N+](=O)[O-])cc1` (configuration not stated), for which the midpoint of cytotoxicity, the CC50, lay at 35 µM.
For the compound `C=C(CN(C)C)C(=O)c1ccccc1`, it took 12 µM to reach half-maximal cytotoxicity (CC50).
On the same count and under the same terms, the figure for `C=C(CN(C)C)C(=O)c1ccc(Cl)cc1` is less than 3.1 µM; for `C=C(CN(C)C)C(=O)c1ccc(C)cc1` it is 0.45 µM; for `COc1ccc(C(=O)C(CO)CN(C)C)cc1` (configuration not stated) it is 0.46 µM.
The same measure, in the same setting: the result for `N[C@@H](Cc1ccc(N(CCCl)CCCl)cc1)C(=O)O` [MELPHALAN] reads 6 µM.

System in another data set: not listed separately
The data set is described as follows: Cytotoxicity against human HPLF cells. It is filed as cell-based.
Details: not given
The procedure, abridged:
as §1
In turn, `CN(C)CC(CO)C(=O)c1ccc([N+](=O)[O-])cc1` (configuration not stated) gave a half-maximal cytotoxic concentration (CC50) of 176 µM.
Compound `C=C(CN(C)C)C(=O)c1ccccc1` yielded a 50% cytotoxic concentration (CC50) of 52 µM.
Same read-out and setting: the result for `C=C(CN(C)C)C(=O)c1ccc(Cl)cc1` reads 9.2 µM.
Same read-out and setting: the result for `C=C(CN(C)C)C(=O)c1ccc(C)cc1` reads 8.1 µM; that for `COc1ccc(C(=O)C(CO)CN(C)C)cc1` (configuration not stated), 4.9 µM; that for `N[C@@H](Cc1ccc(N(CCCl)CCCl)cc1)C(=O)O` [MELPHALAN], greater than 200 µM.

A further data set concerns HSC-4. Put plainly: Cytotoxicity against human HSC4 cells. The data set is classed as functional.
Details: not given
The procedure, abridged:
as §1
The compound `CN(C)CC(CO)C(=O)c1ccc([N+](=O)[O-])cc1` (configuration not stated) had a CC50 of 99 µM.
Still for that read-out and setting: the figure for `C=C(CN(C)C)C(=O)c1ccccc1` is 33 µM.
With `C=C(CN(C)C)C(=O)c1ccc(Cl)cc1`, the midpoint of cytotoxicity, the CC50, lay at 6.4 µM.
On the same count and under the same terms, the result for `C=C(CN(C)C)C(=O)c1ccc(C)cc1` reads 7.6 µM; that for `COc1ccc(C(=O)C(CO)CN(C)C)cc1` (configuration not stated), 5.2 µM; that for `N[C@@H](Cc1ccc(N(CCCl)CCCl)cc1)C(=O)O` [MELPHALAN], 81 µM.

In another data set the test system is CCRF-CEM. Put plainly: Cytotoxicity against human CCRF-CEM cells. The data set is classed as functional, cell-based.
Details: not given
The procedure, abridged: (§2)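 Part of a human tumour cell line panel screen run by a literature procedure with compounds at 10−8–10−4 M. GI50 is the concentration giving 50% growth inhibition. Where 50% inhibition was not reached at 100 μM, 100 μM was used as the value.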
Turning to `C=C(CN(C)C)C(=O)c1ccccc1`, half-maximal inhibition (IC50) required 0.4 µM. This counts as sub-micromolar.
On the same count and under the same terms, the result for `C=C(CN(C)C)C(=O)c1ccc(Cl)cc1` reads 3.31 µM.
The same measure, in the same setting: the result for `N[C@@H](Cc1ccc(N(CCCl)CCCl)cc1)C(=O)O` [MELPHALAN] reads 6.17 µM.

Another data set deals with RPMI-8226. The data set is described as follows: Cytotoxicity against human RPMI8226 cells. The data set is classed as functional, cell-based.
Details: not given
The method in brief:
as §2
In turn, `C=C(CN(C)C)C(=O)c1ccccc1` showed an IC50 of 1.91 µM.
Same read-out and setting: the figure for `COc1ccc(C(=O)C(CO)CN(C)C)cc1` (configuration not stated) is 20 µM; for `N[C@@H](Cc1ccc(N(CCCl)CCCl)cc1)C(=O)O` [MELPHALAN] it is 66.1 µM.

Another data set concerns SR. The data set is described as follows: Cytotoxicity against human SR cells. It is filed as cell-based.
Details: not given
The method in brief: as §2
With `C=C(CN(C)C)C(=O)c1ccccc1`, the IC50 was found to be 0.55 µM.
Still for that read-out and setting: the figure for `C=C(CN(C)C)C(=O)c1ccc(Cl)cc1` is 3.98 µM.

A further data set deals with L1210. The data set is described as follows: Cytotoxicity against mouse L1210 cells after 48 hrs. The conditions noted are these: L1210, 48 h.
`CN(C)CC(CO)C(=O)c1ccc([N+](=O)[O-])cc1` (configuration not stated) came in with a concentration for half-maximal inhibition (IC50) of 42.6 µM. In other words, the double-digit micromolar range.
The same measure, in the same setting: the result for `C=C(CN(C)C)C(=O)c1ccc(Cl)cc1` reads 26.5 µM; that for `C=C(CN(C)C)C(=O)c1ccc(C)cc1`, 11.1 µM; that for `COc1ccc(C(=O)C(CO)CN(C)C)cc1` (configuration not stated), 1.57 µM.

System in another data set: not listed separately
Put plainly: Cytotoxicity against human HGF cells. It is filed as cell-based.
Details: not given
The method in brief:
as §1
For the compound `CN(C)CC(CO)C(=O)c1ccc([N+](=O)[O-])cc1` (configuration not stated), the CC50 was 271 µM.
Regarding `C=C(CN(C)C)C(=O)c1ccccc1`, the midpoint of cytotoxicity, the CC50, lay at 26 µM.
On the same count and under the same terms, the figure for `C=C(CN(C)C)C(=O)c1ccc(Cl)cc1` is 6.1 µM; for `C=C(CN(C)C)C(=O)c1ccc(C)cc1` it is 6.1 µM; for `COc1ccc(C(=O)C(CO)CN(C)C)cc1` (configuration not stated) it is 4 µM.
Still for that read-out and setting: the figure for `N[C@@H](Cc1ccc(N(CCCl)CCCl)cc1)C(=O)O` [MELPHALAN] is greater than 200 µM.

The test system of the next data set is HSC-2. Put plainly: Cytotoxicity against human HSC2 cells.
Details: not given
It is filed as functional. The method in brief:
as §1
Take `CN(C)CC(CO)C(=O)c1ccc([N+](=O)[O-])cc1` (configuration not stated): half-maximal cytotoxicity (CC50) was put at 73 µM.
The same measure, in the same setting: the result for `C=C(CN(C)C)C(=O)c1ccccc1` reads 29 µM.
With `C=C(CN(C)C)C(=O)c1ccc(Cl)cc1`, the midpoint of cytotoxicity, the CC50, lay at 5.1 µM.
In turn, `C=C(CN(C)C)C(=O)c1ccc(C)cc1` gave a CC50 of 3.4 µM.
Still for that read-out and setting: the result for `COc1ccc(C(=O)C(CO)CN(C)C)cc1` (configuration not stated) reads 2.5 µM.
Still for that read-out and setting: the result for `N[C@@H](Cc1ccc(N(CCCl)CCCl)cc1)C(=O)O` [MELPHALAN] reads 35 µM.

System in another data set: not listed separately
The data set is described as follows: Cytotoxicity against human Molt4/C8 cells after 72 hrs. The settings on record: MOLT-4, 72 h. The data set is classed as functional, cell-based. The method in brief: (§3)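 Human transformed T-lymphocytes exposed to a range of compound concentrations at 37 °C for 72 h. IC50 is the concentration giving 50% inhibition of cell growth.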
For the compound `CN(C)CC(CO)C(=O)c1ccc([N+](=O)[O-])cc1` (configuration not stated), the IC50 is 36.8 µM.
On the same count and under the same terms, the result for `C=C(CN(C)C)C(=O)c1ccccc1` reads 146 µM; that for `C=C(CN(C)C)C(=O)c1ccc(Cl)cc1`, 30.2 µM.
In turn, `C=C(CN(C)C)C(=O)c1ccc(C)cc1` gave a concentration for half-maximal inhibition (IC50) of 35.5 µM.
Consider `COc1ccc(C(=O)C(CO)CN(C)C)cc1` (configuration not stated), for which the IC50 was determined as 4.9 µM.

System in another data set: not listed separately
Put plainly: Cytotoxicity against human HPC cells. The data set is classed as cell-based.
Details: not given
The method in brief: as §1
`CN(C)CC(CO)C(=O)c1ccc([N+](=O)[O-])cc1` (configuration not stated): it took 227 µM to reach half-maximal cytotoxicity (CC50).
In turn, `C=C(CN(C)C)C(=O)c1ccccc1` displayed a CC50 of 31 µM.
On to `C=C(CN(C)C)C(=O)c1ccc(Cl)cc1`, for which the CC50 amounted to 6 µM.
Same read-out and setting: the result for `C=C(CN(C)C)C(=O)c1ccc(C)cc1` reads 6.9 µM.
Same read-out and setting: the result for `COc1ccc(C(=O)C(CO)CN(C)C)cc1` (configuration not stated) reads 5.3 µM.
On the same count and under the same terms, the result for `N[C@@H](Cc1ccc(N(CCCl)CCCl)cc1)C(=O)O` [MELPHALAN] reads greater than 200 µM.

The test system of another data set is L1210. Put plainly: Cytotoxicity against mouse L1210 cells after 72 hrs. The data set is classed as functional, cell-based. The conditions noted are these: L1210, 72 h.
For `C=C(CN(C)C)C(=O)c1ccccc1`, the midpoint of inhibition, the IC50, lay at 52.2 µM.

For a further data set, the system named is CCRF-CEM. Put plainly: Cytotoxicity against human CEM cells after 72 hrs. It is filed as functional, cell-based.
Details: not given
The procedure, abridged: as §3
On to `CN(C)CC(CO)C(=O)c1ccc([N+](=O)[O-])cc1` (configuration not stated), for which half-maximal inhibition (IC50) was put at 12.2 µM.
In turn, `C=C(CN(C)C)C(=O)c1ccccc1` came in with an IC50 of 65.6 µM.
The same measure, in the same setting: the result for `C=C(CN(C)C)C(=O)c1ccc(Cl)cc1` reads 32.6 µM; that for `C=C(CN(C)C)C(=O)c1ccc(C)cc1`, 11.4 µM; that for `COc1ccc(C(=O)C(CO)CN(C)C)cc1` (configuration not stated), 1.15 µM.

The test system of a further data set is K562. Put plainly: Cytotoxicity against human K562 cells. The data set is classed as functional, cell-based.
Details: not given
The method in brief: as §2
The compound `C=C(CN(C)C)C(=O)c1ccccc1` displayed an IC50 of 2.19 µM.
Turning to `C=C(CN(C)C)C(=O)c1ccc(Cl)cc1`, the IC50 was 3.47 µM.
Still for that read-out and setting: the figure for `COc1ccc(C(=O)C(CO)CN(C)C)cc1` (configuration not stated) is 0.49 µM.
